Data reported in ChEMBL document CHEMBL1143707, “7-Arylpiperazinylalkyl and 7-tetrahydroisoquinolinylalkyl derivatives of 8-alkoxy-purine-2,6-dione and some of their purine-2,6,8-trione analogs as 5-HT(1A), 5-HT(2A), and 5-HT(7) serotonin receptor ligands” (Bioorg Med Chem, 2007).

Assays:
Mus musculus [1] = assay: Effect on compound induced hypothermia in Swiss Albino mouse at 10 mg/kg, ip in presence of 0.1 mg/kg WAY 100635 after 60 mins relative to control; assay type: functional
Summary of the method: (§1)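 Male Albino Swiss mice; WAY 100635 0.1 mg/kg sc (in distilled water) 15 min before ip compound (1% Tween 80); rectal temperature at 30 and 60 min after compound; Δt from basal; n = 8/group; mean ± SEM.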

[2] = target: 5-hydroxytryptamine receptor 2A (Rattus norvegicus, UniProt P14842); assay: Displacement of [3H]ketanserin from rat brain 5HT2A receptor
5-hydroxytryptamine receptor 2A, sequence (P14842 whole entry): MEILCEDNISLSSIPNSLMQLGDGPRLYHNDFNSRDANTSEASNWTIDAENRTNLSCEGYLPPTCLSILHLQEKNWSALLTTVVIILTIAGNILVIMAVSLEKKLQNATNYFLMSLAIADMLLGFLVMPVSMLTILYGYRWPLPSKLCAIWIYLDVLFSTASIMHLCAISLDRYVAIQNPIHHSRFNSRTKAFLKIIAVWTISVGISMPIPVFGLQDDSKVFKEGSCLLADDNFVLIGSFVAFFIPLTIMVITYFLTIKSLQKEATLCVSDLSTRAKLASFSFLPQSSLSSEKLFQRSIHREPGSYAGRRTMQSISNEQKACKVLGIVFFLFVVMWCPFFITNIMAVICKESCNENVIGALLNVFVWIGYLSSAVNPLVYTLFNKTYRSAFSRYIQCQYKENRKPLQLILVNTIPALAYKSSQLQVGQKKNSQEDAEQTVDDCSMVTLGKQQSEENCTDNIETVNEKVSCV
Summary of the method: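 Rat brain membranes; 0.6 nM [3H]-ketanserin; nonspecific binding with 1 μM methysergide; 8–10 competitor concentrations in triplicate, ≥3 experiments; GF/B filtration, scintillation counting; Ki via Cheng–Prusoff.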

Mus musculus [3] = assay: Decrease in body temperature in Swiss Albino mouse at 5 mg/kg, ip administered 30 mins before the test measured after 60 mins relative to control; assay type: functional; details: route intraperitoneal
Summary of the method: (§2)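 Male Albino Swiss mice (24-28 g) given compound ip in 1% aqueous Tween 80 (10 mL/kg); rectal temperature read at 30, 60, 90 and 120 min post-dose; Δt versus basal temperature taken at start (initial ~36.0 °C); n = 8/group; mean ± SEM.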

Mus musculus [4] = assay: Decrease in body temperature in Swiss Albino mouse at 5 mg/kg, ip administered 30 mins before the test measured after 120 mins relative to control; assay type: functional; details: route intraperitoneal; summary of the method: as §2
Mus musculus [5] = assay: Decrease in body temperature in Swiss Albino mouse at 5 mg/kg, ip administered 30 mins before the test measured after 90 mins relative to control; assay type: functional; details: route intraperitoneal; summary of the method: as §2
[6] = target: T1, 5-hydroxytryptamine receptor 1A (Rattus norvegicus, UniProt P19327); assay: Displacement of [3H]8-OH-DPAT from rat brain 5HT1A receptor
T1 sequence (P19327 whole entry): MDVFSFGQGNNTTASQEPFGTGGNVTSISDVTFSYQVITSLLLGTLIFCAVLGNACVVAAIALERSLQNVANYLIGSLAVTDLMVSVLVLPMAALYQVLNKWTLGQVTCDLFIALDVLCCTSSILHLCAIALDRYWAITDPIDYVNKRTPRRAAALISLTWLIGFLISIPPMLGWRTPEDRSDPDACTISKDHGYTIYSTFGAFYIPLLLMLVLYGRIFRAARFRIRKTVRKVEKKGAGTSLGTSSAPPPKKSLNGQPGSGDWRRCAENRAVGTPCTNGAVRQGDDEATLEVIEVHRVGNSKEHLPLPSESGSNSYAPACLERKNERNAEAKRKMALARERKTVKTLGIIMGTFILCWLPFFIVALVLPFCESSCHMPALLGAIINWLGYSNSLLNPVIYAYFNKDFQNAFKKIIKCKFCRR
Summary of the method: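 Rat hippocampal membranes; 1 nM [3H]-8-OH-DPAT; nonspecific binding with 10 μM 5-HT; 8–10 competitor concentrations in triplicate, ≥3 experiments; GF/B filtration, ice-cold buffer washes, scintillation counting; Ki by nonlinear regression with Cheng–Prusoff.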

Mus musculus [7] = assay: Decrease in body temperature in Swiss Albino mouse at 5 mg/kg, ip administered 30 mins before the test measured after 30 mins relative to control; assay type: functional; details: route intraperitoneal; summary of the method: as §2
Mus musculus [8] = assay: Effect on body temperature in Swiss Albino mouse assessed as decrease at 10 mg/kg, ip after 90 mins relative to initial temperature; assay type: functional; details: route intraperitoneal; summary of the method: as §2
Mus musculus [9] = assay: Effect on compound induced hypothermia in Swiss Albino mouse at 10 mg/kg, ip in presence of 0.1 mg/kg WAY 100635 after 30 mins relative to control; assay type: functional; summary of the method: as §1
Mus musculus [10] = assay: Effect on body temperature in Swiss Albino mouse assessed as decrease at 10 mg/kg, ip after 30 mins relative to initial temperature; assay type: functional; details: route intraperitoneal; summary of the method: as §2
Mus musculus [11] = assay: Effect on body temperature in Swiss Albino mouse assessed as decrease at 10 mg/kg, ip after 120 mins relative to initial temperature; assay type: functional; details: route intraperitoneal; summary of the method: as §2
[12] = target: 5-hydroxytryptamine receptor 7 (Rattus norvegicus, UniProt P32305); assay: Displacement of [3H]5CT from 5HT7 receptor in Wistar rat hyphalamic membrane; assay type: cell membranes
5-hydroxytryptamine receptor 7, sequence (P32305 whole entry): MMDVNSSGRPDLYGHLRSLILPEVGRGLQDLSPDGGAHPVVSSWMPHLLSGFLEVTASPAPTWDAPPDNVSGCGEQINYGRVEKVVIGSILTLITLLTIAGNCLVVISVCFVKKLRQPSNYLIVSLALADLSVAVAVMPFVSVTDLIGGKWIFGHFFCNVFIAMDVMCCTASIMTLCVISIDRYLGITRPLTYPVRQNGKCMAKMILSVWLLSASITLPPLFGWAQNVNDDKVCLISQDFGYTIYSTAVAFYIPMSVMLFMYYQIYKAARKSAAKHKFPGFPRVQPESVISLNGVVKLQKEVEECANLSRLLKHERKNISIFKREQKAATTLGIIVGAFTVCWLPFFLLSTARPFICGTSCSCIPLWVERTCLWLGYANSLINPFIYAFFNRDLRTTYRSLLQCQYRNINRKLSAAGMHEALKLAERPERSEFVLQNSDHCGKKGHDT

Mus musculus [13] = assay: Effect on body temperature in Swiss Albino mouse assessed as decrease at 10 mg/kg, ip after 60 mins relative to initial temperature; assay type: functional; details: route intraperitoneal; summary of the method: as §2
Mus musculus [14] = assay: Locomotor activity in Swiss Albino mouse assessed as number of crossings in 30 mins at 30 mg/kg, ip administered 30 mins before the test; assay type: functional; details: route intraperitoneal
Summary of the method: (§3)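 Male Albino Swiss mice dosed ip 30 min before test (compound in 1% Tween 80; imipramine in distilled water); individual cages with IR beam sensors, consecutive beam breaks scored as ambulatory counts during first 6 min and over a 30-min session; n = 10/group; mean ± SEM.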

Mus musculus [15] = assay: Antidepressant activity in Swiss Albino mouse assessed as immobility time during final 4 mins of 6 mins session at 20 mg/kg, ip administered 30 mins before the test in forced-swimming test; assay type: functional; details: route intraperitoneal
Summary of the method: (§4)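 Male Albino Swiss mice (24-28 g), ip in 1% aqueous Tween 80 suspension (10 mL/kg), 30 min pretest; single glass cylinder (25 cm high, 10 cm diameter), 6 cm water at 23–25 °C for 6 min; immobility (floating, minimal head-keeping movements) timed over final 4 min; n = 9-10/group; mean ± SEM.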

Mus musculus [16] = assay: Antidepressant activity in Swiss Albino mouse assessed as immobility time during final 4 mins of 6 mins session at 10 mg/kg, ip administered 30 mins before the test in forced-swimming test; assay type: functional; details: route intraperitoneal; summary of the method: as §4
Mus musculus [17] = assay: Locomotor activity in Swiss Albino mouse assessed as number of crossings in 6 mins at 10 mg/kg, ip administered 30 mins before the test; assay type: functional; details: route intraperitoneal; summary of the method: as §3
Mus musculus [18] = assay: Antidepressant activity in Swiss Albino mouse assessed as immobility time during final 4 mins of 6 mins session at 30 mg/kg, ip administered 30 mins before the test in forced-swimming test; assay type: functional; details: route intraperitoneal
Mus musculus [19] = assay: Locomotor activity in Swiss Albino mouse assessed as number of crossings in 30 mins at 10 mg/kg, ip administered 30 mins before the test; assay type: functional; details: route intraperitoneal; summary of the method: as §3
Mus musculus [20] = assay: Locomotor activity in Swiss Albino mouse assessed as number of crossings in 6 mins at 20 mg/kg, ip administered 30 mins before the test; assay type: functional; details: route intraperitoneal; summary of the method: as §3
Mus musculus [21] = assay: Locomotor activity in Swiss Albino mouse assessed as number of crossings in 6 mins at 30 mg/kg, ip administered 30 mins before the test; assay type: functional; details: route intraperitoneal; summary of the method: as §3

SMILES | Ki [2] | Ki [6] | Ki [12] | also measured
CCCOc1nc2c(c(=O)n(C)c(=O)n2C)n1CCCCN1CCN(c2cccc(Cl)c2)CC1 | 28 nM | 15 nM | 125 nM | Activity (Mus musculus [1]): -0.9 °C; Activity (Mus musculus [3]): -0.6 °C; Activity (Mus musculus [4]): -0.2 °C; Activity (Mus musculus [5]): -0.6 °C; Activity (Mus musculus [7]): -0.7 °C; Activity (Mus musculus [8]): -1.1 °C; Activity (Mus musculus [9]): -1.4 °C; Activity (Mus musculus [10]): -1.7 °C; Activity (Mus musculus [11]): -1.1 °C; Activity (Mus musculus [13]): -1.1 °C
CCOc1nc2c(c(=O)n(C)c(=O)n2C)n1CCCN1CCN(c2ccccc2)CC1 | 176 nM | 1300 nM | 477 nM | 
CCOc1nc2c(c(=O)n(C)c(=O)n2C)n1CCCCN1CCN(c2cccc(Cl)c2)CC1 | 15 nM | 12 nM | 51 nM | 
CCOc1nc2c(c(=O)n(C)c(=O)n2C)n1CCCN1CCc2ccccc2C1 | 590 nM | 1070 nM | 5750 nM | 
CCOc1nc2c(c(=O)n(C)c(=O)n2C)n1CCCN1CCN(c2ccccc2OC)CC1 | 980 nM | 83 nM | 410 nM | 
CCCOc1nc2c(c(=O)n(C)c(=O)n2C)n1CCCN1CCN(c2ccccc2)CC1 | 51 nM | 800 nM | 980 nM | 
Cn1c(=O)c2c([nH]c(=O)n2CCCN2CCc3ccccc3C2)n(C)c1=O | 7960 nM | 6320 nM | 16500 nM | 
CCCOc1nc2c(c(=O)n(C)c(=O)n2C)n1CCCCN1CCc2ccccc2C1 | 920 nM | 332 nM | 57 nM | 
Cn1c(=O)c2c([nH]c(=O)n2CCCN2CCN(c3cccc(Cl)c3)CC2)n(C)c1=O | 58 nM | 1110 nM | 1880 nM | 
CCCOc1nc2c(c(=O)n(C)c(=O)n2C)n1CCCCN1CCN(c2ccccc2OC)CC1 | 150 nM | 19 nM | 160 nM | 
CN(C)CCCN1c2ccccc2CCc2ccccc21 [IMIPRAMINE] |  |  |  | Activity (Mus musculus [14]): 602.3; Activity (Mus musculus [15]): 107.8 s; Activity (Mus musculus [16]): 149.1 s; Activity (Mus musculus [17]): 338; Activity (Mus musculus [18]): 76.4 s; Activity (Mus musculus [19]): 877; Activity (Mus musculus [20]): 314.9; Activity (Mus musculus [21]): 300.9
